The subject of one test is Bacillus subtilis. Nature of the test: Antibacterial activity against Bacillus subtilis 168 assessed as inhibition of bacterial growth incubated for 18 hrs by CLSI protocol based two-fold serial dilution assay. Format: functional. A digest of the protocol:
(§1)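 B. subtilis 168 or E. coli ATCC 25922 was grown in MHB and tested by CLSI-based broth microdilution. An overnight culture (37 °C, 250 rpm) was diluted tenfold, grown 2 h, and set to 5 × 10^6 CFU mL−1 by A600. Cells were added to two-fold serial compound dilutions (1% DMSO) and incubated 18 h at 37 °C. Read-out was A600, in duplicate. MIC was the lowest concentration giving A600 < 0.1.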

The subject of test [1] is Staphylococcus aureus. Nature of the test: Antibacterial activity against Staphylococcus aureus 29213 assessed as inhibition of bacterial growth incubated for 18 hrs by CLSI protocol based two fold serial dilution method. The test is classed as functional. In a few lines: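 S. aureus ATCC 29213 was grown in CAMHB and tested by CLSI-based broth microdilution. An overnight culture (37 °C, 250 rpm) was diluted tenfold, grown 2 h, and set to 5 × 10^6 CFU mL−1. Cells were added to two-fold serial compound dilutions (1% DMSO) and incubated 18 h at 37 °C. Read-out was A600, in duplicate. MIC was the lowest concentration with A600 < 0.1.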

Test [2] relates to Escherichia coli. Nature of the test: Antibacterial activity against Escherichia coli 25922 assessed as inhibition of bacterial growth incubated for 18 hrs by CLSI protocol based two fold serial dilution method. Format: functional. A digest of the protocol: as §1
The test system of test [3] is Staphylococcus aureus. Nature of the test: Antibacterial activity against methicillin-resistant Staphylococcus aureus BAA 41 assessed as inhibition of bacterial growth incubated for 18 hrs by CLSI protocol based two fold serial dilution method. Format: functional. In a few lines: (§2)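 CAMHB culture grown overnight at 37 °C with shaking at 250 rpm, diluted 10-fold, and grown 2 h. Inoculum set to 5 × 10^6 CFU mL−1 by A600. Compounds in DMSO were serially diluted two-fold, with 1% DMSO per well. Read at A600 after 18 h at 37 °C. MIC is the lowest concentration giving A600 < 0.1. Run in duplicate.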

In test [4] the test system is Staphylococcus aureus. Nature of the test: Antibacterial activity against methicillin-resistant Staphylococcus aureus BAA 44 assessed as inhibition of bacterial growth incubated for 18 hrs by CLSI protocol based two fold serial dilution method. Format: functional. A digest of the protocol:
as §2

For test [5], the system named is Staphylococcus aureus. Nature of the test: Antibacterial activity against methicillin-resistant Staphylococcus aureus ATCC 43300 assessed as inhibition of bacterial growth incubated for 18 hrs by CLSI protocol based two fold serial dilution method. The test is classed as functional. In a few lines: as §2
In test [6] the test system is Staphylococcus aureus. Nature of the test: Antibacterial activity against methicillin-resistant Staphylococcus aureus ATCC 33591 assessed as inhibition of bacterial growth incubated for 18 hrs by CLSI protocol based two fold serial dilution method. Format: functional. In a few lines: as §2
The subject of test [7] is Staphylococcus aureus. Nature of the test: Antibacterial activity against methicillin-resistant Staphylococcus aureus ATCC 33592 assessed as inhibition of bacterial growth incubated for 18 hrs by CLSI protocol based two fold serial dilution method. The test is classed as functional. In a few lines:
as §2

Test [8] concerns Staphylococcus aureus. Nature of the test: Antibacterial activity against methicillin-resistant Staphylococcus aureus BAA 1720 assessed as inhibition of bacterial growth incubated for 18 hrs by CLSI protocol based two fold serial dilution method. The test is classed as functional. A digest of the protocol: as §2
The subject of test [9] is Escherichia coli. Nature of the test: Synergistic antibacterial activity against Escherichia coli 25922 assessed as inhibition of bacterial growth incubated for 18 hrs in presence of PMBN by checkerboard assay. The test is classed as functional. In a few lines:
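E. coli ATCC 25922 was tested in MHB by the broth microdilution format with two-fold serial compound dilutions. Polymyxin B nonapeptide was added to each well at 20 μg mL−1 final before adding bacteria at 5 × 10^5 CFU mL−1. Growth was read by A600.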

For test [10], the system named is Staphylococcus aureus. Nature of the test: Synergistic antibacterial activity against methicillin-resistant Staphylococcus aureus BAA 41 assessed as inhibition of bacterial growth incubated for 18 hrs in presence of methicillin by checkerboard assay. The test is classed as functional. A digest of the protocol: (§3)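 Checkerboard: test compound serially diluted two-fold across the plate and methicillin serially diluted down it. Bacteria added at 5 × 10^5 CFU mL−1. Incubated at 37 °C for 16–24 h, then growth read at A600. Untreated-cell columns included. FICI calculated from the combination MICs.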

Test [11] relates to Staphylococcus aureus. Nature of the test: Synergistic antibacterial activity against methicillin-resistant Staphylococcus aureus BAA 41 assessed as FICI incubated for 18 hrs in presence of methicillin by checkerboard assay. The test is classed as functional. A digest of the protocol: as §3
Test [12] concerns Staphylococcus aureus. Nature of the test: Synergistic antibacterial activity against methicillin-resistant Staphylococcus aureus BAA 41 assessed as inhibition of bacterial growth incubated for 18 hrs in presence of PC190723 by checkerboard assay. Format: functional.
The test system of test [13] is Staphylococcus aureus. Nature of the test: Synergistic antibacterial activity against methicillin-resistant Staphylococcus aureus BAA 41 assessed as FICI incubated for 18 hrs in presence of S2727 by checkerboard assay. Format: functional. In a few lines: (§4)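 Checkerboard against MRSA BAA 41. Compound two-fold serially diluted across the plate and methicillin down it. Inoculum 5 × 10^5 CFU mL−1, with untreated-cell columns. Incubated at 37 °C for 16–24 h and growth read as A600. FICI computed from the combined MICs, and <0.5 taken as synergy.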

Test [14] deals with Staphylococcus aureus. Nature of the test: Synergistic antibacterial activity against methicillin-resistant Staphylococcus aureus BAA 41 assessed as FICI incubated for 18 hrs in presence of S2163 by checkerboard assay. The test is classed as functional. In a few lines: as §4
Test [15] relates to Staphylococcus aureus. Nature of the test: Synergistic antibacterial activity against methicillin-resistant Staphylococcus aureus BAA 41 assessed as FICI incubated for 18 hrs in presence of PC190723 by checkerboard assay. Format: functional. In a few lines:
as §4

The subject of test [16] is Staphylococcus aureus. Nature of the test: microbe, parasite or virus in culture. The settings on record: BAA 41, 18 h.
Test [17] deals with Staphylococcus aureus. Nature of the test: microbe, parasite or virus in culture. The settings on record: BAA 41, 18 h. The source holds these as a separate data set.

Experimental findings from ChEMBL document CHEMBL5104102, “Discovery of FtsZ inhibitors by virtual screening as antibacterial agents and study of the inhibition mechanism” (RSC Med Chem, 2022) are described below.

Values after ≈ are worked out from the molar mass of the structure shown.

For `COc1ccccc1S(=O)(=O)Nc1ccc2c(c1)CN(C)C(=O)N2`, the MIC with Bacillus subtilis, in the test on Staphylococcus aureus [1] and with Escherichia coli [2] was over 128 µg/mL in each case.
With `COCCOc1ccc2c(c1)ncn2-c1ccc2cccc(N3CCC(N)CC3)c2n1`, the MIC with Bacillus subtilis, with Staphylococcus aureus [1] and with Escherichia coli [2] was over 128 µg/mL throughout.
Turning to `CCc1cncnc1N1CCN(Cc2nc3cc(C(F)(F)F)ccc3[nH]2)CC1`, the MIC is 128 µg/mL (≈ 328 µM) with Bacillus subtilis; 128 µg/mL (≈ 328 µM) in the test with Staphylococcus aureus [1]; over 128 µg/mL in the test on Escherichia coli [2]; 64 µg/mL (≈ 164 µM) in the test on Staphylococcus aureus [3]; 64 µg/mL (≈ 164 µM) with Staphylococcus aureus [4]; 32 µg/mL (≈ 82 µM) with Staphylococcus aureus [5]. Further, the MIC with Staphylococcus aureus [6] is 64 µg/mL (≈ 164 µM); with Staphylococcus aureus [7] it was 64 µg/mL (≈ 164 µM); in the test on Staphylococcus aureus [8], 64 µg/mL (≈ 164 µM); in the test with Escherichia coli [9], 64 µg/mL; in the test with Staphylococcus aureus [10] it was 128 µg/mL. Besides, the “fractional inhibitory concentration index (FICI)” value in the test on Staphylococcus aureus [11] is over 1.
Consider `CCOC(=O)C(CCc1ccccc1)NC(C)C(=O)N1Cc2ccccc2CC1C(=O)O.Cl` (stereo unspecified), for which the MIC in the test on Bacillus subtilis, in the test on Staphylococcus aureus [1] and in the test with Escherichia coli [2] was over 128 µg/mL each time.
For `CC1(C)CC(=O)c2c(C(F)(F)F)nn(-c3ccc(C(N)=O)c(N[C@H]4CC[C@H](OC(=O)CN)CC4)c3)c2C1` [SNX 5422], the MIC in the test on Bacillus subtilis, with Staphylococcus aureus [1] and with Escherichia coli [2] was over 128 µg/mL each time.
`COc1cccc(OC)c1C(=O)N[C@@H]1C(=O)N2[C@@H]1SC(C)(C)[C@@H]2C(=O)O` [METHICILLIN]: the MIC in the test on Staphylococcus aureus [3] came out at 1020 µg/mL (≈ 2690 µM); with Staphylococcus aureus [4] it was 512 µg/mL (≈ 1350 µM); in the test with Staphylococcus aureus [5], 256 µg/mL (≈ 673 µM); in the test with Staphylococcus aureus [6], 512 µg/mL (≈ 1350 µM); with Staphylococcus aureus [7], 256 µg/mL (≈ 673 µM); with Staphylococcus aureus [8], 256 µg/mL (≈ 673 µM). The MIC with Staphylococcus aureus [12] came out at 4 µg/mL; against Staphylococcus aureus [16] it was 4 µg/mL (≈ 10.5 µM); with Staphylococcus aureus [17], 1 µg/mL (≈ 2.63 µM). Further, the “fractional inhibitory concentration index (FICI)” value in the test with Staphylococcus aureus [13] is listed as 0.5; in the test with Staphylococcus aureus [14] it was over 1; in the test with Staphylococcus aureus [15], 0.52.
Consider `CN(C)C(=O)[C@H](O)[C@H](Cc1ccccc1)NC(=O)c1cc2cc(Cl)ccc2[nH]1`, for which the MIC with Bacillus subtilis was 16 µg/mL (≈ 40 µM); in the test on Staphylococcus aureus [1], over 128 µg/mL; with Escherichia coli [2], over 128 µg/mL; with Staphylococcus aureus [3], over 128 µg/mL; in the test with Staphylococcus aureus [4], over 128 µg/mL; with Staphylococcus aureus [5] it was 32 µg/mL (≈ 80 µM). The MIC in the test on Staphylococcus aureus [6], in the test with Staphylococcus aureus [7] and in the test on Staphylococcus aureus [8] was over 128 µg/mL in each case.
`Cc1cnc(-c2cc(N3CCN(C(=O)CCS(C)(=O)=O)CC3)ncc2Cl)c(C)c1`: the MIC in the test on Bacillus subtilis, with Staphylococcus aureus [1] and in the test on Escherichia coli [2] was over 128 µg/mL each time.
With `COc1ccc(-c2cc3c(C)nc(N)nc3n([C@H]3CC[C@H](OCCO)CC3)c2=O)cn1` [PF-04691502], the MIC in the test with Bacillus subtilis, with Staphylococcus aureus [1] and with Escherichia coli [2] was over 128 µg/mL throughout.
